This note sets out measurements from ChEMBL document CHEMBL1641407, “Imidazo[4,5-d]thiazolo[5,4-b]pyridine based inhibitors of IKK2: synthesis, SAR, PK/PD and activity in a preclinical model of rheumatoid arthritis” (Bioorg Med Chem Lett, 2011).

One data set has as its system PBMC. Briefly: Antiinflammatory activity in human PBMC assessed as inhibition of LPS-induced TNFalpha release treated for 5 mins before LPS challenge measured after 6 hrs by ELISA. The format is functional, cell-based. Put shortly: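 PBMCs purified from heparinized healthy-volunteer blood by Ficoll-Hypaque gradient and suspended at 5 × 10⁶/mL in RPMI with 10% FBS. Cells preincubated with compound (0.2% DMSO) for 5 min at room temperature. LPS added from a 200 ng/mL stock, then 6 h at 37 °C. Medium TNF-α measured by ELISA. IC50 by linear regression.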
Background: An ELISA detects its analyte on a solid surface through an enzyme-linked reagent.

The target of data set [1] is T1, Inhibitor of nuclear factor kappa-B kinase subunit beta (Homo sapiens, UniProt O14920).
T1 sequence (O14920 whole entry): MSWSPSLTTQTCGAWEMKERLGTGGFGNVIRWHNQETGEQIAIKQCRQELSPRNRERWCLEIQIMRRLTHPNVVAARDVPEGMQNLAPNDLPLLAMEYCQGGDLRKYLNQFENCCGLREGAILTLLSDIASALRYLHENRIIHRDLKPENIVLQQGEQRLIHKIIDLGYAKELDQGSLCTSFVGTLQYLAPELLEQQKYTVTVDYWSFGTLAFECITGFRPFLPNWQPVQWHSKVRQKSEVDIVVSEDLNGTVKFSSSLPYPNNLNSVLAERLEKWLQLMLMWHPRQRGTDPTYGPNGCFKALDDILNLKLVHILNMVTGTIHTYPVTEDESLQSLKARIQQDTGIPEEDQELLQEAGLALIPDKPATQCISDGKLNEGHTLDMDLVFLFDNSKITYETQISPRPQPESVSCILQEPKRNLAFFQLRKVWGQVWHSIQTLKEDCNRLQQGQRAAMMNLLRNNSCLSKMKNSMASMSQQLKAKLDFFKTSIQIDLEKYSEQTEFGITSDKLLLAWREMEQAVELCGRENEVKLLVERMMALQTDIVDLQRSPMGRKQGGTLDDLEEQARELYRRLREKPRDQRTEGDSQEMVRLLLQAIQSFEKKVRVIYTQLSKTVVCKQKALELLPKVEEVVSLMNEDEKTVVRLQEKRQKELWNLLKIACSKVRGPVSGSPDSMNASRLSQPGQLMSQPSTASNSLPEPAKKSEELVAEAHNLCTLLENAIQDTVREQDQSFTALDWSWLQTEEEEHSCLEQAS
Briefly: Inhibition of IKK2. Put shortly: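 IKK-2 added at room temperature to 50 µg/mL GST-IκBα with ATP in 25 mM Tris·HCl, pH 7.5, containing MgCl₂, phosphate salts, NaCl, KCl, 1 mM DTT, 5% glycerol and BSA. Stopped after 60 min with 33 mM EDTA. Phospho-IκBα read by fluorescence-polarization competition between an anti-phospho-IκBα antibody and a fluorescein-labelled phosphopeptide.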

Data set [2] concerns the target T2, Inhibitor of nuclear factor kappa-B kinase subunit alpha (Homo sapiens, UniProt O15111).
T2 sequence (O15111 whole entry): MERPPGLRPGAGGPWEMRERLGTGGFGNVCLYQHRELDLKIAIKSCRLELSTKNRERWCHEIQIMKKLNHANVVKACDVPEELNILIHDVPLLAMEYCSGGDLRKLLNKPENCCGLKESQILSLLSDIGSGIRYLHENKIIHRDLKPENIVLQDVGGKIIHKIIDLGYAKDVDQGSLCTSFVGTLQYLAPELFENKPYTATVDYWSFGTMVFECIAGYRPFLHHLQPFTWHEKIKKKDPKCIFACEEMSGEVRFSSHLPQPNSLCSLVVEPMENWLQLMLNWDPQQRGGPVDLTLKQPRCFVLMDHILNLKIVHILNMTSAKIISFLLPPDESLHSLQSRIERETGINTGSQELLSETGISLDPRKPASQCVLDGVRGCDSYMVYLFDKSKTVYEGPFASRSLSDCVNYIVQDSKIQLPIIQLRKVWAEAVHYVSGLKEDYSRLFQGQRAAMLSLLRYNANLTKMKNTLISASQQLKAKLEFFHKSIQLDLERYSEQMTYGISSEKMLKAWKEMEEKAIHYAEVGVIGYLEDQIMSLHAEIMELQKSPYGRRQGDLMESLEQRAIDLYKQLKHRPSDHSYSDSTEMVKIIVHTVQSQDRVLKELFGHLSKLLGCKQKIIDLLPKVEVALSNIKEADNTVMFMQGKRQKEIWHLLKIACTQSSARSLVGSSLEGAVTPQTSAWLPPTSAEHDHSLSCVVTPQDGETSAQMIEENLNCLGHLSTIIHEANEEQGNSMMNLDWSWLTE
Put plainly: Inhibition of IKK1.

The nature of data set [3]: Clearance in rat at 2 mg/kg, iv and 10 mg/kg, po. To be noted: in vivo. Type of data set: ADME, organism-based.
The nature of data set [4]: Half life in rat at 2 mg/kg, iv and 10 mg/kg, po. To be noted: in vivo. Type of data set: ADME, organism-based.
Data set [5] concerns the target Serine/threonine-protein kinase 16 (Homo sapiens) (UniProt O75716). Put plainly: Residual activity at STK16 at 10 uM relative to control.
The subject of data set [6] is Mus musculus. Briefly: Metabolic stability in mouse assessed as metabolite (S)-N-(1-(3-(5-amino-8-methyl-8H-imidazo[4,5-d]thiazolo[5,4-b]pyridin-2-yl)phenyl)ethyl)acetamide total AUC at 2 mg/kg, iv and 10 mg/kg, po. As to conditions: in vivo. Type of data set: ADME, organism-based.
The next data set deals with Rattus norvegicus. Briefly: Metabolic stability in rat assessed as metabolite (S)-N-(1-(3-(5-amino-8-methyl-8H-imidazo[4,5-d]thiazolo[5,4-b]pyridin-2-yl)phenyl)ethyl)acetamide total AUC at 2 mg/kg, iv and 10 mg/kg, po. Type of data set: ADME, organism-based. As to conditions: in vivo.
Data set [7] deals with Blood. Put plainly: Antiinflammatory activity in human whole blood assessed as inhibition of LPS-induced TNFalpha release treated for 5 mins before LPS challenge measured after 6 hrs by ELISA. The format is functional, tissue-based.
Another data set deals with Canis familiaris. Put plainly: Metabolic stability in dog assessed as metabolite (S)-N-(1-(3-(5-amino-8-methyl-8H-imidazo[4,5-d]thiazolo[5,4-b]pyridin-2-yl)phenyl)ethyl)acetamide total AUC at 2 mg/kg, iv. The format is ADME, organism-based, Canis lupus familiaris. Details: dose 2 mg/kg, route intravenous, time AUCmax. To be noted: in vivo.
Data set [8] has as its target Death-associated protein kinase 2 (Homo sapiens) (UniProt Q9UIK4). Briefly: Residual activity at DAPK2 at 10 uM relative to control.
The test system of data set [9] is Blood. Put plainly: Antiinflammatory activity in mouse whole blood assessed as inhibition of LPS-induced TNFalpha release treated for 5 mins before LPS challenge measured after 6 hrs by ELISA. The format is functional, tissue-based.
Data set [10] concerns Mus musculus. Briefly: Antiinflammatory activity in po dosed BALB/c mouse assessed as inhibition of LPS-induced TNFalpha release administered for 5 hrs before LPS challenge measured after 6.5 hrs post dose by ELISA. The format is functional, organism-based. An outline of the steps: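 BALB/c female mice, 6–8 weeks old, n = 7–8 per treatment. Compounds given by oral gavage at 30 and 100 mg/kg in PEG400/HCl/Tween80/water; controls received vehicle alone. Five hours later, E. coli O111:B4 LPS 50 µg/kg ip. Serum collected 90 min after LPS, TNF-α measured by ELISA. Drug exposure sampled 6.5 h post-dose. Mean ± standard error.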

Sequence of Serine/threonine-protein kinase 16 (Homo sapiens) (O75716 whole entry): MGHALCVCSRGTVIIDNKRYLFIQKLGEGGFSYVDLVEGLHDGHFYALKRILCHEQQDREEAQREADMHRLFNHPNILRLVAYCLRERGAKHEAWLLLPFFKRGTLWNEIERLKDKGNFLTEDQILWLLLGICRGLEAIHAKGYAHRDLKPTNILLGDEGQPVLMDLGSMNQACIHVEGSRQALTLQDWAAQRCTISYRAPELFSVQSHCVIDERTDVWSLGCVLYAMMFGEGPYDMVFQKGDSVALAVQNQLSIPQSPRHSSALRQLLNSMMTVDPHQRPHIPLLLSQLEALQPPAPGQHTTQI
Sequence of Death-associated protein kinase 2 (Homo sapiens) (Q9UIK4 whole entry, looked up): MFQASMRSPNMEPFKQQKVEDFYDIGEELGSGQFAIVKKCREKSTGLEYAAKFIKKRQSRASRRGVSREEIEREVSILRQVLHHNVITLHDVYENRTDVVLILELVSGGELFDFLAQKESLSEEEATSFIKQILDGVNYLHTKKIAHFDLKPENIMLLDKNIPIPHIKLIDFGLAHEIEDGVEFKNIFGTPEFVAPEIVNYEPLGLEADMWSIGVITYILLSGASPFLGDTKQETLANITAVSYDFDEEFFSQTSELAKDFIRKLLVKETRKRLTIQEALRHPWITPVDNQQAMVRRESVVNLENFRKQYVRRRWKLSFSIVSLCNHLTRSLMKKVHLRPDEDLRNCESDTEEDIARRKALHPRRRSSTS

For `CC(=O)N[C@@H](C)c1cccc(-c2nc3c(nc(N(C)C)c4ncn(C)c43)s2)c1`, the IC50 (in general, the concentration that gives 50% inhibition) in the data set on PBMC stood at 990 nM; in [1], 100 nM.
On the same counts, the results for `CNc1nc2sc(-c3cccc([C@@H](C)NC(C)=O)c3)nc2c2c1ncn2C` are 560 nM and 28 nM.
Turning to `CC(=O)N[C@@H](C)c1cccc(-c2nc3c(nc(NC(=O)N(C)C)c4ncn(C)c43)s2)c1`, in data set [1], half-maximal inhibition (IC50) required 130 nM.
Consider `CNc1nc2sc(-c3cccc([C@H](C)NC(C)=O)c3)nc2c2c1ncn2C`, for which the IC50 was 230 nM in data set [2], 80 nM with PBMC and 6 nM in data set [1].
For `CNc1nc2sc(-c3ccc(CNC(C)=O)cc3)nc2c2c1ncn2C`, the figures for the IC50 (in the data set with PBMC; in data set [1]) were 530 nM and 60 nM, respectively.
Turning to `CCNc1nc2sc(-c3cccc([C@H](C)NC(=O)CNC(C)=O)c3)nc2c2c1ncn2C`, the half-inhibitory concentration (IC50) came out at 480 nM with PBMC and 27 nM in [1].
On the same counts, the results for `CCNCC(=O)N[C@@H](C)c1cccc(-c2nc3c(nc(NCC)c4ncn(C)c43)s2)c1` are 440 nM and 39 nM.
`CCNc1nc2sc(-c3cccc([C@H](C)NC(=O)C4CCN(C)CC4)c3)nc2c2c1ncn2C` showed a clearance in [3] of 130 mL/min/kg. The IC50 with PBMC turned out to be 560 nM; in [1], 10 nM.
For the compound `CNc1nc2sc(-c3cccc(C(C)NC(C)=O)c3)nc2c2c1ncn2C` (stereo not given), the IC50 in data set [2] was 430 nM; in the data set on PBMC, 170 nM; in data set [1], 9 nM.
Compound `CCNc1nc2sc(-c3cccc([C@H](C)NC(=O)c4cc(C)on4)c3)nc2c2c1ncn2C` showed a clearance in data set [3] of 2.8 mL/min/kg. Further, the IC50 worked out at 940 nM in the data set on PBMC and 78 nM in data set [1]. In addition, the half-life (commonly the time needed for the level to fall by half in the phase considered) in data set [4] is 2.8 h.
For `CCNc1nc2sc(-c3cccc([C@H](C)NC(=O)C4(C)CC4)c3)nc2c2c1ncn2C`, in that order: 7.5 mL/min/kg, 440 nM, 34 nM and 2 h.
For the compound `CC(=O)N[C@@H](C)c1cccc(-c2nc3c(nc(NCC(F)(F)F)c4ncn(C)c43)s2)c1`, the half-inhibitory concentration (IC50) in the data set with PBMC was 1360 nM; in data set [1], 57 nM.
The compound `CCNc1nc2sc(-c3cccc([C@H](C)NC(=O)C4CCNCC4)c3)nc2c2c1ncn2C` gave a clearance in [3] of 3 mL/min/kg. Further, the figures for the concentration for half-maximal inhibition (IC50) (with PBMC; in data set [1]) were 290 nM and 20 nM, respectively. The compound further showed a half-life in data set [4] of 2.9 h.
Take `CC(=O)NCc1cc(-c2cc3nc(NC4CC4)c4ncn(C)c4n3n2)ccc1F`: the IC50 with PBMC worked out at 730 nM.
`CCNc1nc2sc(-c3cccc([C@H](C)NC(=O)COCC)c3)nc2c2c1ncn2C`: the IC50 in the data set with PBMC stood at 600 nM; in data set [1] it was 16 nM.
`CC(=O)N[C@@H](C)c1cccc(-c2nc3c(nc(N)c4ncn(C)c43)s2)c1`: the residual activity in data set [5] and in data set [8] was under 10% in each case. Further, the AUC in the data set with Mus musculus [6] is 3.37 µM; in the data set with Rattus norvegicus, 2400 nM; in the data set on Canis familiaris, 400 nM. The IC50 with Blood [7] was 2000 nM; with PBMC, 290 nM; in data set [1] it was 13 nM; with Blood [9], 1000 nM. For the same compound, the inhibition result in the data set with Mus musculus [10] was “Dose-dependent effect”.
Regarding `CC(=O)N[C@@H](C)c1cccc(-c2nc3c(nc(NCCN)c4ncn(C)c43)s2)c1`, the IC50 with PBMC was found to be 4890 nM; in [1], 49 nM.
In the case of `CCNc1nc2sc(-c3cccc(C(C)(C)NC(C)=O)c3)nc2c2c1ncn2C`, the IC50 in the data set on PBMC is 400 nM; in data set [1], 36 nM.
On the same counts, the results for `CCNc1nc2sc(-c3cccc([C@@H](C)NC(C)=O)c3)nc2c2c1ncn2C` are 700 nM and 55 nM.
`CCNc1nc2sc(-c3cccc([C@H](C)NC(=O)c4cccc(S(C)(=O)=O)c4)c3)nc2c2c1ncn2C` had a clearance in data set [3] of 5.1 mL/min/kg. Further, the IC50 in the data set on PBMC turned out to be 220 nM; in data set [1], 41 nM. The same compound gave a half-life in data set [4] of 1.5 h.
With `Cc1ccc2nc(NCCN)c3ncc(C)n3c2c1` [BMS-345541], the IC50 in the data set on PBMC stood at 1000 nM.
As to `COc1nc2sc(-c3cccc([C@H](C)NC(C)=O)c3)nc2c2c1ncn2C`, the IC50 with PBMC is over 10000 nM; in data set [1], over 500 nM.
